This is an account of results in ChEMBL document CHEMBL4680268, “Pharmacomodulations of the benzoyl-thiosemicarbazide scaffold reveal antimicrobial agents targeting d-alanyl-d-alanine ligase in bacterio” (Eur J Med Chem, 2020).

Values after ≈ are worked out from the molar mass of the structure shown. Active and inactive are the calls of the source. The rule behind the calls is not given here.

Data set [1] has as its system Enterococcus faecalis. Kind of data set: Antibacterial activity against Enterococcus faecalis ATCC 29212 assessed as reduction in bacterial growth incubated for 18 to 24 hrs by broth microdilution method. It is filed as functional. Conditions: time 18-24 hrs. (In general: Dilution methods test growth across graded concentrations, often in twofold steps.)
Data set [2] concerns Klebsiella pneumoniae. In words: Antibacterial activity against Klebsiella pneumoniae ATCC700603 assessed as reduction in bacterial growth incubated for 18 to 24 hrs by broth microdilution method. Conditions: 700603, time 18-24 hrs. It counts as functional, organism-based. In outline:
(§1)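 Microdilution in cation-adjusted Mueller-Hinton broth per CLSI; two-fold compound series in CAMHB with 5% DMSO mixed 1:1 with bacterial suspension, giving 10⁶ bacteria/mL inoculum and 2.5% DMSO final. Top concentrations 0.1, 0.4 or 0.8 mM depending on solubility. Incubated 18–24 h at 37 °C; MIC read as lowest concentration preventing visible growth.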

In data set [3] the test system is Staphylococcus aureus. In words: Antibacterial activity against Staphylococcus aureus ATCC 25923 assessed as reduction in bacterial growth incubated for 18 to 24 hrs by broth microdilution method. It counts as functional. Particulars: time 18-24 hrs.
Data set [4] deals with Pseudomonas aeruginosa. In words: Antibacterial activity against Pseudomonas aeruginosa PAO1 assessed as reduction in bacterial growth incubated for 18 to 24 hrs by broth microdilution method. It counts as functional, organism-based. Conditions: time 18-24 hrs. The procedure, abridged: as §1
Data set [5] has as its system Staphylococcus aureus. Kind of data set: Antibacterial activity against methicillin and linezolid resistant Staphylococcus aureus NRS119 assessed as reduction in bacterial growth incubated for 18 to 24 hrs by broth microdilution method. It counts as functional. Particulars: time 18-24 hrs. The procedure, abridged: (§2)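 Broth microdilution in cation-adjusted Mueller-Hinton broth per CLSI; inoculum 10⁶ bacteria/mL. Two-fold serial dilutions, compound in broth with 5% DMSO mixed 1:1 with bacterial suspension, giving 2.5% DMSO final. Top concentration 0.1, 0.4 or 0.8 mM depending on solubility. Incubated 18–24 h at 37 °C. MIC = lowest concentration preventing visible growth.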

The subject of data set [6] is Staphylococcus aureus. In words: Antibacterial activity against hospital-acquired vancomycin resistant Staphylococcus aureus VRS-1 assessed as reduction in bacterial growth incubated for 18 to 24 hrs by broth microdilution method. It counts as functional. Particulars: time 18-24 hrs. In outline: as §2
Data set [7] has as its system Staphylococcus aureus. Kind of data set: Antibacterial activity against methicillin resistant and vancomycin intermediate resistant Staphylococcus aureus MU50 assessed as reduction in bacterial growth incubated for 18 to 24 hrs by broth microdilution method. It counts as functional. Particulars: time 18-24 hrs. In outline: as §2
Data set [8] relates to Staphylococcus aureus. Kind of data set: Antibacterial activity against community-acquired methicillin and erythromycin resistant Staphylococcus aureus SA325 assessed as reduction in bacterial growth incubated for 18 to 24 hrs by broth microdilution method. It is filed as functional. Conditions: time 18-24 hrs. In outline: as §2
The test system of data set [9] is Enterococcus faecalis. In words: Antibacterial activity against vancomycin resistant Enterococcus faecalis BM4390 harboring VanB mutant with inactive Ddl and constitutive expression of D-Ala-D-Lac assessed as reduction in bacterial growth incubated for 18 to 24 hrs by broth microdilution method. It counts as functional. Particulars: time 18-24 hrs. The procedure, abridged:
as §2

The subject of data set [10] is Staphylococcus aureus. In words: Antibacterial activity against hospital-acquired methicillin/ciprofloxacin and moxifloxacin resistant Staphylococcus aureus SA481 assessed as reduction in bacterial growth incubated for 18 to 24 hrs by broth microdilution method. It counts as functional. Particulars: time 18-24 hrs. The procedure, abridged: as §2
Data set [11] has as its system Enterococcus faecalis. Kind of data set: Antibacterial activity against vancomycin resistant Enterococcus faecalis JH2-2::C1 harboring constitutive expression of Ddl and vanB ligase assessed as reduction in bacterial growth incubated for 18 to 24 hrs by broth microdilution method. It is filed as functional. Particulars: time 18-24 hrs. In outline: as §2
Data set [12] relates to Escherichia coli. Kind of data set: Antibacterial activity against Escherichia coli ATCC 25922 assessed as reduction in bacterial growth incubated for 18 to 24 hrs by broth microdilution method. It is filed as functional, organism-based. Particulars: time 18-24 hrs. The procedure, abridged:
as §1

Data set [13] in a line: Inhibition of recombinant Enterococcus faecalis C-terminal His6-tagged DdlB expressed in Escherichia coli LMG194 using D-Ala as substrate preincubated with enzyme for 30 mins followed by substrate addition and measured after 20 mins by malachite green based colorimetric analysis. The procedure, abridged: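 DdlB (20 mg/L) malachite green phosphate assay: enzyme, inhibitor and 500 µM ATP preincubated 30 min at 30 °C in Tris-HCl pH 7.4 buffer with MgCl₂, KCl and 10% DMSO, then 1 mM D-Ala for 20 min; A650 read. IC₅₀ from 11 concentrations, also run with 0.01% Triton X-100; mean ± SD of triplicates, n ≥ 2; EC₅₀ given where maximal inhibition stayed below 50%.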

For data set [14], the system named is Enterococcus faecalis. In words: Inhibition of recombinant Enterococcus faecalis C-terminal His6-tagged DdlB expressed in Escherichia coli LMG194 assessed as residual activity using D-Ala as substrate at 100 uM preincubated with enzyme for 30 mins followed by substrate addition and measured after 20 mins by malachite green based colorimetric analysis relative to control. Particulars: time 50.0 min. The procedure, abridged: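 Purified E. faecalis His-tagged DdlB (20 mg/L) preincubated 30 min at 30 °C with 100 µM compound and 500 µM ATP in 20 mM Tris-HCl pH 7.4, 10 mM MgCl₂, 10 mM KCl, 10% DMSO; 1 mM D-Ala added, 20 min at 30 °C. Phosphate detected with malachite green reagent, A650 after 25 min dark; residual activity versus no-inhibitor control, triplicate.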

The subject of data set [15] is Enterococcus faecalis. In words: Antibacterial activity against vancomycin resistant Enterococcus faecalis BM4575 harboring VanE genotype, constitutive expression of Ddl and VanE D-Ala-D-Ser ligase assessed as reduction in bacterial growth incubated for 18 to 24 hrs by broth microdilution method. Particulars: time 18-24 hrs. It counts as functional. In outline:
as §2

The test system of data set [16] is Cell membrane. In words: Disruption of bacterial cell membrane in Staphylococcus aureus ATCC 25923 assessed as increase in PI uptake at 5 times MIC measured every 10 mins for 1 hr by PI dye based spectrophotometry. The procedure, abridged:
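Mid-log S. aureus ATCC 25923 (grown in MHB from OD₆₀₀ 0.05) washed into BET buffer (pH 7.5) at 1.11×10⁶ CFU/mL with 12 nM propidium iodide; compound at 1, 2, 5× MIC, 5% DMSO final. SDS 0.5% positive, buffer negative control. Fluorescence (ex 532/em 620 nm) read in the dark every 10 min for 2 h; triplicate.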

Data set [17] has as its system Cell membrane. In words: Disruption of bacterial cell membrane in Staphylococcus aureus ATCC 25923 assessed as reduction in bacterial colonies at 5X MIC measured after 2 hrs by time-kill kinetics assay.
For data set [18], the system named is THP-1. In words: Cytotoxicity against human THP-1 cells assessed as reduction in cell viability at 1 times MIC measured after 1 to 2 hrs by trypan blue exclusion assay. It is filed as cell-based. Particulars: time 1-2 hrs. The procedure, abridged:
(§3)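 Aliquots taken at 1, 2, 6, 24 h, mixed 1:1 with 0.4% Trypan blue for 5 min; percent blue-stained cells counted by light microscopy. DMSO control; triplicate, mean ± SD.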

Data set [19] can be described thus: Solubility of the compound in 1% DMSO at 5XMIC against Staphylococcus aureus ATCC 25923. It is filed as physicochemical.
The nature of data set [20]: Cytotoxicity against human THP-1 cells assessed as reduction in cell viability at 2 times MIC measured after 1 to 2 hrs by trypan blue exclusion assay. Conditions: time 1-2 hrs, read-out: INH. It is filed as cell-based. The procedure, abridged: as §3
The subject of data set [21] is Staphylococcus aureus. In words: Bactericidal activity against Staphylococcus aureus ATCC 25923 assessed as reduction in bacterial growth at 5 times MIC measured after 7 hrs by time kill assay. It is filed as functional, organism-based. The procedure, abridged:
(§4)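 S. aureus ATCC 25923 grown overnight in CAMHB, pelleted, resuspended; compound added at 1, 2 or 5× MIC to give 10⁶ CFU/mL start with 5% DMSO (DMSO-only control). Sampled at 0, 5, 15, 30 min, 1, 2, 7, 24 h; 10-fold PBS dilutions plated on charcoal TSA, counted after 24 h at 37 °C. Bactericidal = ≥3-log₁₀ drop in 24 h; triplicate, mean ± SD.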

Data set [22] concerns Staphylococcus aureus. In words: Bacteriostatic activity against Staphylococcus aureus ATCC 25923 assessed as reduction in bacterial growth at 1 and 2 times MIC measured upto 24 hrs by time kill assay. It counts as functional, organism-based. Particulars: time hrs <=24. In outline:
as §4

The test system of data set [23] is Staphylococcus aureus. In words: Inhibition of Ddl in Staphylococcus aureus ATCC 25923 assessed as increase in D-Ala/D-Ala-D-Ala ratio at 2 times MIC incubated for 30 mins by UHPLC-MS/MS analysis. The procedure, abridged: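 Log-phase S. aureus ATCC 25923 in MHB with 5% DMSO (from OD₆₀₀ 0.05) treated with compound at 2× MIC for 0–30 min; untreated and D-cycloserine 2× MIC controls. Cells chilled, pelleted, washed in M9, lysed in ice-cold MeOH/H₂O/formic acid 80:20:0.1, supernatants derivatized with Marfey's reagent in triplicate; L-Ala, D-Ala, D-Ala-D-Ala quantified by UPLC-MS/MS.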

As a reminder, the MIC is the least concentration at which growth counts as inhibited. For orientation: IC50 means the concentration that inhibits the measured activity by half. In the case of `O=C(NC(=S)NNC(=O)c1ccccc1O)c1ccc(Cl)c(Cl)c1`, the MIC in data set [1] was found to be 50 µM (≈ 19.2 µg/mL); in data set [3], 25 µM (≈ 9.61 µg/mL); in data set [5] it was 25 µM (≈ 9.61 µg/mL); in [6] it was 100 µM (≈ 38.4 µg/mL); in data set [7], 25 µM (≈ 9.61 µg/mL); in data set [8], 50 µM (≈ 19.2 µg/mL). Also, the MIC in [9] was found to be 25 µM (≈ 9.61 µg/mL); in data set [10] it was 25 µM (≈ 9.61 µg/mL); in [11], 12.5 µM (≈ 4.8 µg/mL); in data set [15] it was 50 µM (≈ 19.2 µg/mL). The outcome in data set [2], in data set [4] and in data set [12] was inactive. Besides, the IC50 in [13] worked out at 1150 nM. The Activity in data set [14] was over 50%.
For `Oc1ccccc1-c1n[nH]c(=S)n1-c1ccc(Cl)c(Cl)c1`, the result in data set [16], in [21] and in [22] was Active. Besides, the values for the Activity in data set [17] and in [18] were 2 log10CFU/ml and “Non-Toxic”, respectively. For the same compound, the MIC in [1], in data set [3], in [5], in [6], in [7] and in data set [8] was 400 µM (≈ 135 µg/mL) throughout. In addition, the MIC in data set [9] is over 800 µM; in [10], 800 µM (≈ 271 µg/mL); in [11], 400 µM (≈ 135 µg/mL); in data set [15], 400 µM (≈ 135 µg/mL). In addition, the result in data set [2], in data set [4] and in [12] was inactive. Further, the solubility entry in data set [19] was “Insoluble”. In data set [20], the cytotoxicity at 2 x MIC was 5%. The inhibition result in data set [23] was “Active”. Also, the IC50 in data set [13] came to 299000 nM.
Consider `O=C(NC(=S)NNC(=O)c1ccccc1O)c1ccccc1`, for which the minimum inhibitory concentration (MIC) in data set [1] was 100 µM (≈ 31.5 µg/mL); in data set [3] it was 100 µM (≈ 31.5 µg/mL); in data set [5] it was over 100 µM; in data set [6], 100 µM (≈ 31.5 µg/mL); in data set [7] it was over 100 µM; in data set [8], 100 µM (≈ 31.5 µg/mL). For the same compound, the MIC in [9] was over 100 µM; in data set [10] it was 100 µM (≈ 31.5 µg/mL); in data set [11] it was over 100 µM; in [15], over 100 µM. The result in [2], in data set [4] and in data set [12] was inactive. Further, in data set [13], the IC50 came to 810 nM. Further, the Activity in data set [14] is over 50%.
